The values below come from ChEMBL document CHEMBL3861989, “Amending HIV Drugs: A Novel Small-Molecule Approach To Target Lupus Anti-DNA Antibodies” (J Med Chem, 2016).

The species entered for data set [1] is Mus musculus. In words: Binding affinity to mouse anti-dsDNA monoclonal antibody R4A assessed as inhibition of RA4 binding to mouse kidney glomeruli antigens by measuring suppression of antibody deposition in kidney glomeruli at 50 uM preincubated for 1 hr followed by glomeruli addition by fluorescence microscopic analysis. The method in brief: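 Murine glomeruli isolated and adhered to glass slides. R4A (20 µg/mL) preincubated with compound (50 µM) 1 h at 37 °C, then applied to glomeruli 1 h at room temperature. Bound antibody detected with FITC-conjugated anti-mouse IgG, PBS washes, fluorescence imaging.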

A short description of data set [2]: (§1) Binding affinity to mouse anti-dsDNA monoclonal antibody R4A assessed as inhibition of RA4 binding to DWEYS peptide preincubated for 1 hr followed by DWEYS peptide addition measured after 1 hr by ELISA. The method in brief: (§2)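 Competitive ELISA: plates coated with DWEYS peptide overnight at 37 °C uncovered, blocked 3% BSA/PBS 1 h 37 °C. Compounds at varying concentrations preincubated with R4A (20 µg/mL) 1 h 37 °C, then added to washed wells 1 h 37 °C. Detection with alkaline phosphatase anti-mouse IgG (1:1000, 1 h RT), pNPP substrate 30–60 min, absorbance 405 nm.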
On the technique in general: In an ELISA, binding on a coated surface is turned into a signal by an enzyme label.

The species named for data set [3] is Mus musculus. Described as §1. The method in brief:
as §2

Data set [4] deals with Mus musculus. Briefly: Toxicity in CD-1 mouse assessed as tissue abnormalities administered daily for 1 week. It is filed as organism-based. The conditions noted are these: in vivo, 168 h.
For data set [5], the system named is Mus musculus. In words: Toxicity in CD-1 mouse assessed as behavioral changes administered daily for 1 week. It is filed as organism-based. The conditions noted are these: in vivo, 168 h.
Data set [6] is filed under the species Mus musculus. In words: Binding affinity to mouse anti-dsDNA monoclonal antibody R4A assessed as inhibition of RA4 binding to DWEYS peptide at 5 to 50 uM preincubated for 1 hr followed by DWEYS peptide addition measured after 1 hr by ELISA. The method in brief: as §2
For data set [7], the species on record is Mus musculus. In words: Neuroprotective activity in C57BL/6 mouse assessed as inhibition of R4A-induced hippocampal neuron apoptosis at 50 uM pretreated to mouse followed by R4A injection measured after 1 day by TUNEL assay. It is filed as functional. The method in brief:
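Male C57BL/6 mice (30–34 g) anesthetized with 2.5% avertin ip. R4A (20 µg/mL) preincubated with vehicle or compound (50 µM) and injected stereotaxically (2 µL) into dorsal hippocampus CA1.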

For data set [8], the system named is Mus musculus. Briefly: Inhibition of tubule dilation and casts in kidney of NZB/NZW F1 mouse systemic lupus erythematosus model at 5 mg/kg/day, ip bid administered on day 1 at 22 weeks of age measured at 60 weeks by hematoxylin and eosin staining based assay. It is filed as functional, organism-based. The method in brief:
(§3)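 Female NZB/W F1 mice dosed ip twice daily (5 mg kg−1 day−1) from 22 weeks of age. Formalin-fixed, paraffin-embedded kidney sections stained with H&E and scored blind by one investigator, 0–3+ each for glomerular sclerosis, hypercellularity, crescents, interstitial nephritis and perivascular infiltrates. Combined scores assessed at 60 weeks.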

Data set [9] has as its system Mus musculus. In words: Inhibition of lymphocyte aggregation in kidney of NZB/NZW F1 mouse systemic lupus erythematosus model at 5 mg/kg/day, ip bid administered on day 1 at 22 weeks of age measured at 60 weeks by hematoxylin and eosin staining based assay. It is filed as functional, organism-based. The method in brief:
as §3

The subject of data set [10] is Mus musculus. In words: Increase in disease free survival in NZB/W F1 mouse systemic lupus erythematosus model at 5 mg/kg/day, ip bid administered on day 1 at 22 weeks of age measured daily during compound dosing up to 34 weeks of age. It is filed as functional, organism-based. The method in brief: (§4)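 Female NZB/W F1 mice from 22 weeks of age, before severe proteinuria, grouped by matched mean proteinuria and body weight (n = 10/group). Vehicle or compound at 5 mg kg−1 day−1 given ip twice daily. Body weight weekly, proteinuria every 2 weeks. Removal on ≥20% weight loss, prostration, or ≥3+ proteinuria two consecutive weeks; study end at 46 weeks.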

The test system of data set [11] is Mus musculus. In words: Reduction in glomerular cellularity score in kidney of NZB/NZW F1 mouse systemic lupus erythematosus model at 5 mg/kg/day, ip bid administered on day 1 at 22 weeks of age measured daily during compound dosing at 60 weeks by conglomerate blinded analysis. It is filed as functional, organism-based. The method in brief: as §3
Data set [12] concerns Mus musculus. In words: Toxicity in NZB/W F1 mouse systemic lupus erythematosus model assessed as prostration at 5 mg/kg/day, ip bid administered on day 1 at 22 weeks of age measured daily during compound dosing up to 34 weeks of age. It is filed as organism-based. The conditions noted are these: in vivo. The method in brief:
as §4

For data set [13], the system named is Mus musculus. In words: Toxicity in CD-1 mouse assessed as drug tolerance at 1 mg/kg, iv as infusion or 10 mg/kg via oral gavage measured up to 60 mins for iv dosing or up to 240 mins for oral gavage. It is filed as organism-based. The conditions noted are these: in vivo.
Data set [14] concerns Mus musculus. In words: Inhibition of IgG level in glomeruli of NZB/NZW F1 mouse systemic lupus erythematosus model at 5 mg/kg/day, ip bid administered on day 1 at 22 weeks of age. It is filed as functional, organism-based. The method in brief: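 Female NZB/W F1 mice dosed ip twice daily (5 mg kg−1 day−1) from 22 weeks of age. Formalin-fixed, paraffin-embedded terminal kidney sections from three representative mice per group stained for mouse IgG in glomeruli.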

The subject of data set [15] is Mus musculus. In words: Reduction in glomerular sclerosis score in kidney of NZB/NZW F1 mouse systemic lupus erythematosus model at 5 mg/kg/day, ip bid administered on day 1 at 22 weeks of age measured daily during compound dosing at 60 weeks by conglomerate blinded analysis. It is filed as functional, organism-based. The method in brief:
as §3

Data set [16] concerns Mus musculus. Briefly: Toxicity in NZB/W F1 mouse systemic lupus erythematosus model assessed as body weight loss at 5 mg/kg/day, ip bid administered on day 1 at 22 weeks of age measured daily during compound dosing up to 34 weeks of age. It is filed as organism-based. The conditions noted are these: in vivo. The method in brief:
as §4

Data set [17] deals with Mus musculus. In words: anti-DWEYS peptide reactivity in serum of NZB/NZW F1 mouse systemic lupus erythematosus model at 5 mg/kg/day, ip bid administered on day 1 to 71.
Data set [18] concerns Mus musculus. In words: Inhibition of glomerulonephropathy in kidney of NZB/NZW F1 mouse systemic lupus erythematosus model at 5 mg/kg/day, ip bid administered on day 1 at 22 weeks of age measured at 60 weeks by hematoxylin and eosin staining based assay. It is filed as functional, organism-based. The method in brief: as §3
The test system of data set [19] is Mus musculus. Briefly: Reduction in crescents score in kidney of NZB/NZW F1 mouse systemic lupus erythematosus model at 5 mg/kg/day, ip bid administered on day 1 at 22 weeks of age measured daily during compound dosing at 60 weeks by conglomerate blinded analysis. It is filed as functional, organism-based. The method in brief: as §3
The test system of data set [20] is Mus musculus. Briefly: Induction of delayed onset of systemic lupus erythematosus disease in NZB/W F1 mouse model at 5 mg/kg/day, ip bid administered on day 1 at 22 weeks of age measured daily during compound dosing up to 34 weeks of age. It is filed as functional. The method in brief: as §4
Data set [21] has as its system Mus musculus. Briefly: Reduction in interstitial inflammation score in kidney of NZB/NZW F1 mouse systemic lupus erythematosus model at 5 mg/kg/day, ip bid administered on day 1 at 22 weeks of age measured daily during compound dosing at 60 weeks by conglomerate blinded analysis. It is filed as functional, organism-based. The method in brief: as §3

Activity calls are given as the source filed them. The calls are words filed in the database; no cut-off is given here. Where only a bound is given, the exact number is not on record here.

As a reminder, the IC50 is the point on the concentration scale where inhibition reaches its midpoint. With `CNCCCN[C@H](CN[C@@H](Cc1ccccc1)C[C@H](O)[C@H](Cc1ccccc1)NCCOc1c(C)cccc1C)C(C)C`, the inhibition result in the data set listed under Mus musculus [1] is “Active”. Further, the IC50 in data set [2] worked out at 2.08 µM. Further, in the data set filed under Mus musculus [3], the inhibition entry is “Dose-dependent effect”. For the same compound, the Activity result in the data set on Mus musculus [4] and with Mus musculus [5] was “Non-Toxic” in each case.

Regarding `CC(C)(C)NC(=O)[C@@H]1CN(Cc2cccnc2)CCN1C[C@@H](O)C[C@@H](Cc1ccccc1)C(=O)N[C@H]1c2ccccc2C[C@H]1O`, in the data set listed under Mus musculus [6], the inhibition result was “Active”.

Turning to `CC(C)(C)NC[C@@H]1CNCCN1C[C@@H](O)C[C@H](CN[C@H]1c2ccccc2C[C@H]1O)Cc1ccccc1`, the half-inhibitory concentration (IC50) in data set [2] came to 42.7 µM.

Consider `Cc1c(O)cccc1C(=O)N[C@@H](CSc1ccccc1)[C@H](O)CN1C[C@H]2CCCC[C@H]2C[C@H]1C(=O)NC(C)(C)C`, for which the inhibition entry in the data set filed under Mus musculus [1] and in the data set filed under Mus musculus [6] was “Active” each time. Moreover, in the data set listed under Mus musculus [3], the inhibition entry is “Dose-dependent effect”.

As to `Cc1c(O)cccc1CN[C@@H](CSc1ccccc1)[C@H](O)CN1C[C@H]2CCCC[C@H]2C[C@H]1CNC(C)(C)C`, the inhibition result in the data set listed under Mus musculus [1] and in the data set filed under Mus musculus [7] was “Active” in each case. Also, the half-inhibitory concentration (IC50) in data set [2] worked out at 7.27 µM. Also, the inhibition entry in the data set listed under Mus musculus [3] was “Dose-dependent effect”. The Activity entry in the data set with Mus musculus [4] and in the data set with Mus musculus [5] was “Non-Toxic” throughout.

Consider `CC(C)(C)NC[C@@H]1CC2CCCCC2CN1C[C@@H](O)[C@H](Cc1ccccc1)NC[C@H](CCN)NCC1Nc2ccccc2CC1O` (stereo partly drawn), for which the inhibition result in the data set on Mus musculus [8], in the data set with Mus musculus [9], in the data set filed under Mus musculus [1], with Mus musculus [14], with Mus musculus [17] and in the data set listed under Mus musculus [7] was “Active” each time. Further, the inhibition result with Mus musculus [18] was “Active”. Also, the outcome with Mus musculus [10], in the data set on Mus musculus [11], in the data set with Mus musculus [15], with Mus musculus [19] and in the data set with Mus musculus [21] was Active. Also, the Activity entry in the data set with Mus musculus [12] was “Non-Toxic”; in the data set with Mus musculus [13], “Non-Toxic”; with Mus musculus [4], “Non-Toxic”; in the data set on Mus musculus [16], less than 20%; with Mus musculus [5] it was “Non-Toxic”. Besides, the IC50 in data set [2] was determined as 4.5 µM. Moreover, the inhibition result in the data set listed under Mus musculus [3] was “Dose-dependent effect”. The Time in the data set on Mus musculus [20] was 26 - 36 weeks.

For the compound `Cc1cccc(C)c1OCC(=O)N[C@@H](Cc1ccccc1)[C@@H](O)C[C@H](Cc1ccccc1)NC(=O)[C@H](C(C)C)N1CCCNC1=O`, the inhibition entry in the data set listed under Mus musculus [3] is “Dose-dependent effect”. In addition, in the data set filed under Mus musculus [6], the inhibition entry is “Active”.
